Measured values as given in ChEMBL document CHEMBL4219078, “Discovery of DSP-1053, a novel benzylpiperidine derivative with potent serotonin transporter inhibitory activity and partial 5-HT1A receptor agonistic activity” (Bioorg Med Chem, 2018).
Calls of active or inactive are those of the source. The calls are words filed in the database; no cut-off is given here.

Assays:
[1] = target: T1, Sodium-dependent serotonin transporter (Homo sapiens, UniProt P31645); assay: Displacement of [3H]-citalopram from human SERT expressed in HEK293 cell membranes after 60 mins by liquid scintillation counting
T1 sequence (P31645 whole entry): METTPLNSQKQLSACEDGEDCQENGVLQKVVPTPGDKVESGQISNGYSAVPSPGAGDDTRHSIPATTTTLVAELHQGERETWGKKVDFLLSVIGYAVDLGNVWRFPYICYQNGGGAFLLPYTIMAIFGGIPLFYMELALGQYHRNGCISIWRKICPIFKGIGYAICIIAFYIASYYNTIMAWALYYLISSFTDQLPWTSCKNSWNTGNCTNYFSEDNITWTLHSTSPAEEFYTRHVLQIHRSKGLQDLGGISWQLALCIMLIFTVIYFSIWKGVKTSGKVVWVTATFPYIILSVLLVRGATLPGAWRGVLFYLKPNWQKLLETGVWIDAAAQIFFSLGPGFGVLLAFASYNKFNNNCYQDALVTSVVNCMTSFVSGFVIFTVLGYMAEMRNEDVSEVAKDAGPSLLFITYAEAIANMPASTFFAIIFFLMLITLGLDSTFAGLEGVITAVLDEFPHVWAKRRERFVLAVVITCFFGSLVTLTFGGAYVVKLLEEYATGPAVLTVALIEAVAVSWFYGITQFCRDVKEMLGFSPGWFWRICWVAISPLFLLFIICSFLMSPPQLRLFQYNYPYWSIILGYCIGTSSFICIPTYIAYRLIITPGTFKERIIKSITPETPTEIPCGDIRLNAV
Summary of the method: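 Membranes from cells expressing human serotonin transporter; [3H]citalopram radioligand. Ki from IC50 via Cheng–Prusoff (radioligand concentration and Kd). Ki values are means of two or three independent experiments.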

CYP2D6 = CYP2D6 (Homo sapiens, UniProt P10635); assay: Drug metabolism in human liver microsomes assessed as CYP2D6-medited compound metabolism at 1 uM after 15 to 30 mins by LC-MS/MS analysis; assay type: ADME; details: read-out: Drug metabolism
CYP2D6, sequence (P10635 whole entry): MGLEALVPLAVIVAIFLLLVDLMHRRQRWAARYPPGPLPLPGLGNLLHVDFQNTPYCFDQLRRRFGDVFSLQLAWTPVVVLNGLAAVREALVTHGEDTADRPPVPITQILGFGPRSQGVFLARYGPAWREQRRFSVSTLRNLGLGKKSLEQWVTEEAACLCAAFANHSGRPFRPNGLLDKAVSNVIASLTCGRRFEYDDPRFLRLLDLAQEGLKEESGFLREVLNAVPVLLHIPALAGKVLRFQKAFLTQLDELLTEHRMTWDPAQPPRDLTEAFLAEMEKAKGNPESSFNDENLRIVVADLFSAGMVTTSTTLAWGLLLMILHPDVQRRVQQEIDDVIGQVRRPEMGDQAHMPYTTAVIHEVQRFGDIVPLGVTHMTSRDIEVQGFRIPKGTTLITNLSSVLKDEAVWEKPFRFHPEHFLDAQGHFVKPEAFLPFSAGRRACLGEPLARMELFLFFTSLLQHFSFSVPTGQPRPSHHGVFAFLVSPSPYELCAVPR
Summary of the method: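 Human liver microsomes (1 mg/mL) with 1 µM test substance and 3 mM NADPH (final) in 50 mM potassium phosphate, pH 7.4, at 37 °C; stopped after 15–30 min with 3 volumes methanol. Metabolic rate taken from slope, with and without 4 µM quinidine (final). The quinidine-resistant fraction was assigned to other enzymes; CYP2D6 contribution = total minus that fraction.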

[2] = target: T1, Sodium-dependent serotonin transporter; assay: Inhibition of human SERT expressed in CHO cells assessed as reduction in [3H]5-HT uptake preincubated for 10 mins followed by [3H]5-HT addition measured after 20 mins by liquid scintillation counting; assay type: cell-based
Summary of the method: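 CHO cells stably expressing human serotonin transporter; compound or DMSO in reaction buffer pre-incubated with cells at 37 °C for 10 min, then [3H]5-HT plus compound added and incubated 37 °C for 20 min. Cells rinsed twice, lysed, radioactivity counted. IC50 values are means of at least three independent experiments.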

Rattus norvegicus = assay: Increase in serotonin levels in Crlj:WI rat frontal cortex assessed as at 10 mg/kg, po administered as single dose at 3 hrs post perfusion by microdialysis relative to baseline control; assay type: functional, organism-based
Summary of the method: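 Frontal cortex microdialysis in rats. Dialysate (10 µL per 5-min collection, at 20-min intervals) was injected automatically into HPLC for 5-HT. Oral dosing followed at least 3 h of perfusion, once baseline was stable, and sampling continued 3 h after dosing.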

## COCCOc1cc(CC2CCN(CCc3ccc4c(c3)OCCO4)CC2)ccc1Br
[1]
  Ki: 2.39 nM
CYP2D6
  metabolised at 1 µM: 55.6%

## COCCOc1cc(CC2CCN(CCc3ccc4c(c3)S(=O)(=O)CCO4)CC2)ccc1Br
[1]
  Ki: 2.59 nM
CYP2D6
  metabolised at 1 µM: 55.8%

## COCCOc1cc(CC2CCN(CCc3ccc4c(c3)CCCO4)CC2)ccc1Br
[1]
  Ki: 1.74 nM
CYP2D6
  metabolised at 1 µM: 0%

## COCCOc1cc(CC2CCN(CCc3ccc4c(c3)C(=O)CCO4)CC2)ccc1F
[1]
  Ki: 111 nM

## CCc1ccc(CC2CCN(CCc3ccc4c(c3)C(=O)CCO4)CC2)cc1OCCOC
[1]
  Ki: 9.85 nM
CYP2D6
  metabolised at 1 µM: 18.4%

## COCCOc1cc(Br)cc(CC2CCN(CCc3ccc4c(c3)OCCO4)CC2)c1
[1]
  Ki: 18.5 nM
CYP2D6
  metabolised at 1 µM: 49.4%

## COCCOc1cc(CC2CCN(CCc3ccc4c(c3)OCCC4)CC2)ccc1Br
[1]
  Ki: 5.4 nM
CYP2D6
  metabolised at 1 µM: 6.8%

## COCCOc1cc(CC2CCN(CCc3ccc4c(c3)C(O)CCO4)CC2)ccc1Br (stereo not given)
[1]
  Ki: 8.44 nM
CYP2D6
  metabolised at 1 µM: 36.4%

## COCCOc1cc(CC2CCN(CCc3cc4c(cc3Cl)OCCO4)CC2)ccc1Br
[1]
  Ki: 5.47 nM
CYP2D6
  metabolised at 1 µM: 75.6%

## COCCOc1cc(CC2CCN(CCc3ccc4c(c3)C(=O)CCO4)CC2)ccc1C(C)C
[1]
  Ki: 246 nM

## COCCOc1cc(CC2CCN(CCc3ccc4c(c3)C(=O)CCO4)CC2)ccc1C
[1]
  Ki: 5.25 nM
CYP2D6
  metabolised at 1 µM: 48.5%
[2]
  IC50: 45.3 nM

## COCCOc1cc(CC2CCN(CCc3ccc4c(c3)C(=O)CCO4)CC2)ccc1Cl
[1]
  Ki: 3.37 nM
CYP2D6
  metabolised at 1 µM: 53.5%
[2]
  IC50: 16.4 nM

## COCCOc1cccc(CC2CCN(CCc3ccc4c(c3)C(=O)CCO4)CC2)c1
[1]
  Ki: 202 nM

## COCCOc1cccc(CC2CCN(CCc3cc4c(cc3Cl)OCCO4)CC2)c1Br
[1]
  Ki: 74.6 nM

## COCCOc1cc(Br)cc(CC2CCN(CCc3ccc4c(c3)C(=O)CCO4)CC2)c1
[1]
  Ki: 5.32 nM
CYP2D6
  metabolised at 1 µM: 14%

## COCCOc1cc(Br)cc(CC2CCN(CCc3cc4c(cc3Cl)OCCO4)CC2)c1
[1]
  Ki: 14.1 nM
CYP2D6
  metabolised at 1 µM: 64.4%

## COCCOc1cc(CC2CCN(CCc3ccc4c(c3)OCCC4=O)CC2)ccc1Br
[1]
  Ki: 1.41 nM
CYP2D6
  metabolised at 1 µM: 3.6%

## COCCOc1cc(CC2CCN(CCc3ccc4c(c3)C(=O)CCO4)CC2)ccc1I
[1]
  Ki: 0.41 nM

## COCCOc1cc(CC2CCN(CCc3ccc4c(c3)C(=O)CCO4)CC2)ccc1Br
CYP2D6
  metabolised at 1 µM: 0%
Rattus norvegicus
  Activity: Active

## COCCOc1cc(CC2CCN(CCc3ccc4c(c3)C(=O)CCC4)CC2)ccc1Br
[1]
  Ki: 0.67 nM
CYP2D6
  metabolised at 1 µM: 11.8%

## COCCOc1ccc(Br)c(CC2CCN(CCc3cc4c(cc3Cl)OCCO4)CC2)c1
CYP2D6
  metabolised at 1 µM: 86%

## COCCOc1cc(CC2CCN(CCc3ccc4c(c3)C(=O)CCCO4)CC2)ccc1Br
[1]
  Ki: 1.17 nM
CYP2D6
  metabolised at 1 µM: 4.2%
